# HTR1E antagonist = antagonists of human 5-HT1E serotonin receptor | CHO 5-HT1E Ga15 NFAT-bla reporter, FRET, antagonist | P28566 | inhibition, % at 6 µM | AID 571 | 0.99% of 65,000 active;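 active = inhibition above a set limit, the mean inhibition across every tested compound plus 3 SD, cut at about 29% in these data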;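 also: signal is the 460 over 535 nm emission ratio of beta-lactamase substrate; 0% = agonist plus DMSO wells and 100% = wells without agonist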
# Target sequence (P28566 whole entry, looked up): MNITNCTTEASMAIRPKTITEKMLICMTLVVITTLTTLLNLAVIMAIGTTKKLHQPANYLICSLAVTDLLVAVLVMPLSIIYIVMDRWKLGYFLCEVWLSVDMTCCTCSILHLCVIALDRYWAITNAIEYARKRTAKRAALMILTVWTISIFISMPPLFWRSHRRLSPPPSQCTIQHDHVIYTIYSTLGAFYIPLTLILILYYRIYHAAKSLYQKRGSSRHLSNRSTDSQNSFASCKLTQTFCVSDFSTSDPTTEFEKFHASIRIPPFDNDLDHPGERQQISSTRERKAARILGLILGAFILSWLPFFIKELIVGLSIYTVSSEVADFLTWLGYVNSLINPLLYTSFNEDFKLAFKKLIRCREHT
# HTR1E agonist = activates the human 5-HT1E serotonin receptor | P28566 | CHO 5-HT1E Ga15 NFAT-bla reporter, FRET; 0% DMSO wells, 100% control agonist wells | activation, % at 6 µM | 0.69% of 65,000 active | AID 574;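 active = activation above a set limit, the screen-wide mean activation plus 3 SD, cut at about 8.5% in these data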;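 also: 100% = positive control agonist at 1 µM giving full maximal response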
# S1P3 ag = S1P3 (human) receptor agonism; Q99500; S1P3 NFAT-BLA reporter cells, FRET ratio; relative to 1 µM S1P, basal subtracted; activation, % at 4.5 µM; 0.1% of 60,000 active; AID 373;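 active = activation above the screen-wide mean plus 3 SD, cut at about 4.5% in these data, passing the limit was not always enough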
#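 Measure – % activation relative to 1 µM S1P (100%), per plate · System – stable CHO line with human S1P3, Gα16, NFAT-BLA reporter · Timing – cells plated overnight, compound 4 h 37 °C, substrate 2 h RT · Technique – fluorescent BLA substrate, ex 405 nm, em 460/535 nm ratio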
# S1P1 ag-PAM = activates or potentiates agonism at human S1P1 receptor; activation, % at 9.5 µM; S1P1 CRE-bla cells, forskolin, beta-lactamase FRET, potentiator mode; S1P1 agonist co-added at EC20, 2 nM; 100% = saturating reference agonist, 0% = basal; 0.57% of 56,000 active;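 active = activation above a cutoff set at the mean activation of all tested compounds plus 3 SD, cut at about 54% in these data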;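 also: forskolin at 4 µM as EC80 and the EC20 agonist is SEW2871; 100% = SEW2871 at its EC100 plus forskolin at EC80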
# 5-HT1A blocker = 5-HT1a (human) receptor antagonism; P08908; CHO 5-HT1a Ga15 NFAT-bla reporter, antagonist mode; inhibition, % at 10 µM; 0.68% of 62,000 active; AID 612;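 active = inhibition above the mean of all tested compounds plus 3 SD, cut at about 43% in these data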;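 also: receptor stimulated by 5-CT agonist at 100 nM near EC80; beta-lactamase reporter measured by ratiometric fluorescence of a cleavable substrate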
# HTR1A agonist = activates the human 5-HT1a serotonin receptor. activation, % at 10 µM. P08908. 0.56% of 65,000 active. CHO 5-HT1a Ga15 NFAT-bla reporter, FRET ratio; 0% basal, 100% maximal reference agonist. AID 567;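 active = activation above the screen-wide mean activation plus 3 SD, cut at about 19% in these data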;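 also: 0% = DMSO wells and 100% = 5-CT at EC100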
# The depositor's hits bear a star; . = no result shown. Hits are enriched below; roughly 3% of the tested compounds scored in any of these assays.
SMILES,HTR1E antagonist,HTR1E agonist,S1P3 ag,S1P1 ag-PAM,5-HT1A blocker,HTR1A agonist
Cc1ccc2oc(=O)n(CCOc3ccccc3Cl)c2c1,32*,-2,-1,5,24,0
O=C(NCCCN1CCCCC1)C1CCC(=O)N1CCc1ccccc1 (centres undefined),7,0,0,-4,-1,-4
CCOc1ccc(CCNS(=O)(=O)c2cnc[nH]2)cc1OCC,31*,0,-1,-17,-1,1
O=C(Nc1ccc(C(F)(F)F)cc1)C1CCCN1S(=O)(=O)c1cccc2cccnc12 (centres undefined),10,-1,0,66*,-2,-2
Cc1ccc(-c2nnc(SCc3ccccc3F)o2)cc1,-1,-1,0,93*,4,0
Cc1ccc(C)c(N2CCN(C(c3ccncc3)c3nnnn3Cc3ccccc3)CC2)c1 (centres undefined),2,36*,-1,7,-174,0
Cc1sc2ncnc(Sc3nnnn3-c3ccccc3)c2c1C,26,-1,-1,87*,42,-4
Cc1cccc(-n2ncc3c(NCc4ccco4)ncnc32)c1,33*,0,-3,-6,.,1
O=C(COc1ccc(Cl)cc1Cl)Nc1ccc(Cl)cn1,-13,1,0,-10,-8,-1
CC1CC(C)CN(CCCNC(=O)CNC(=O)Cn2ccc3ccccc3c2=O)C1 (centres undefined),2,-1,.,.,-6,-1
COc1ccc(CCNC(=O)C2CCN(Cc3nc(-c4cccc(Cl)c4)oc3C)CC2)cc1OC,-11,2,-1,20,1,1
COc1ccc(OC)c(NC(=O)CCN2CCN(c3ccccc3)CC2)c1,2,0,-1,-16,5,0
CCOC(=O)C1=C(c2ccccc2)N2CCN=C2S1,15,-1,0,18,14,-3
CCCCOC(=O)c1[nH]c2c(c1C)C(=O)CC(c1cc(OC)c(OC)c(OC)c1)C2 (centres undefined),15,0,-1,134*,25,1
CCn1c(CNC(=O)c2ccco2)nnc1SCC(=O)Nc1cc(C(F)(F)F)ccc1Cl,3,0,0,-6,5,54*
Cc1ccc(CNC(=O)C2CCN(S(=O)(=O)c3cccs3)CC2)o1,1,-1,-1,-13,2,1
CCCOC(=O)c1ccc(OCC(O)Cn2c(C)nc3ccccc32)cc1 (centres undefined),-1,2,-1,95*,1,2
CCNc1nc(C)c2cc(Br)c(=O)n(CC)c2n1,58*,-1,-2,-35,42,-1
CCSc1ccccc1C(=O)Nc1cc(C)on1,-3,14*,-1,.,-1,-2
O=C(CN1CCN(c2nc(-c3ccccc3)cs2)CC1)Nc1ccc2c(c1)OCO2,2,0,1,29,2,1
CSc1nc2ccccc2n1CC(=O)Nc1ccc(C)c(C)c1,1,15*,.,.,11,-1
CC(=O)c1ccc(C(C)(C)c2ccc(C(C)=O)s2)s1,11,-1,-1,6,2,-2
Cc1cc(NC(=O)CSc2nc(-c3ccco3)cc(C(F)(F)F)n2)no1,68*,-2,-1,4,59*,-1
O=C1C2CCCN2C(c2ccccc2F)N1c1ccc(F)cc1 (centres undefined),1,0,0,4,-10,0
Nc1c(C(=O)OCC2CCCO2)c2nc3ccccc3nc2n1C1CCCC1 (centres undefined),12,2,-1,-5,39,3
SMILES,HTR1E antagonist,HTR1E agonist,S1P3 ag,S1P1 ag-PAM,5-HT1A blocker,HTR1A agonist
O=C(COC(=O)C1CC2C=CC1C2)Nc1ccc2c(c1)OC(F)(F)O2 (centres undefined),-1,-1,.,.,4,-2
COCCOC(=O)c1[nH]c2c(c1C)C(=O)CC(c1ccccc1)C2 (centres undefined),67*,-1,.,.,36,1
O=C(Cn1nnc2c(cnn2-c2ccccc2)c1=O)N1CCN(c2ccccc2F)CC1,2,-1,0,9,-24,1
Cc1cc2cc(CNS(=O)(=O)c3ccccc3)ccc2n1C,-3,0,-2,-6,-9,-2
CC(C)[C@H](NC(=O)[C@@H]1CSCN1C(=O)OC(C)(C)C)C(=O)NCC1CCC(C(=O)O)CC1 (some centres undefined),0,0,0,5,-7,-3
CCN1CCCC1CNC(=O)c1c(O)c2c([nH]c1=O)CCCC2 (centres undefined),6,-1,0,5,-4,-1
Cc1cccc(OCC(O)Cn2c(=N)n(CCN3CCCCC3)c3ccccc32)c1 (centres undefined),6,0,-2,-7,68*,7
CSC1=NCCN1C(=O)c1ccc2c(c1)OCO2,2,0,-1,-6,0,0
COc1ccccc1N1CCN(CC(O)COc2c(OC)cccc2OC)CC1 (centres undefined),-4,3,-2,-28,95*,-3
COc1ccc(C(C)N2CC34C=CC(O3)C(C(=O)O)C4C2=O)cc1 (centres undefined),-5,1,0,0,-7,0
O=C(CSc1nc(N2CCCCC2)nc(N2CCCCC2)n1)NC1CCCCC1,-1,1,0,0,4,1
OC(CN1CCN(c2cccc(C(F)(F)F)c2)CC1)c1c[nH]c2ccccc12 (centres undefined),-4,1,-1,11,11,55*
COc1ccc(C2=CC(c3ccc(Cl)cc3)n3cnnc3N2)cc1OC (centres undefined),35*,-1,.,.,40,-7
Fc1ccc(N2CCN(C(c3cccs3)c3nnnn3CCc3ccccc3)CC2)cc1 (centres undefined),-5,1,1,19,25,2
N#Cc1c(N)nc(SCC(=O)NCCc2ccccc2)c(C#N)c1-c1cccs1,13,2,-4,-9,.,12
CC(C)(C)NC(=O)C(c1ccco1)N(C(=O)Cn1nnc(-c2ccc(F)cc2)n1)c1cccc(F)c1 (centres undefined),8,10*,-1,-7,-3,-1
COCCOC(=O)c1[nH]c2c(c1C)C(=O)CC(c1ccco1)C2 (centres undefined),35*,-1,-1,-4,16,-1
O=C(CSc1nnc(Cn2nnc3ccccc32)o1)N(Cc1ccc(F)cc1)c1ccccc1,17,0,-2,68*,5,-1
COc1ccccc1N1CCN(Cc2ccco2)CC1,0,9.2*,0,0,16,-4
CCOC(=O)C1=C(c2ccccc2)NC(SCC(=O)Nc2ccccc2C)=C(C#N)C1c1ccco1 (centres undefined),-35,2,-2,-8,.,4
CSCCOC(=O)c1[nH]c2c(c1C)C(=O)CC(c1ccco1)C2 (centres undefined),57*,1,0,21,27,0
COc1ccc(C(OC(=O)c2ccco2)C(=O)NC2CCCCC2)cc1OC (centres undefined),-3,0,0,-6,2,-2
O=C1CC(Sc2nnnn2C2CCCCC2)C(=O)N1c1ccccc1 (centres undefined),23,0,-1,-26,44*,-2
Cc1sc(-n2c(C)cc(/C=N/n3cnnc3)c2C)c(C#N)c1C,12,0,-1,8,.,-1
